Reference: ChEMBL document CHEMBL4229530, “5-Adamantan thiadiazole-based thiazolidinones as antimicrobial agents. Design, synthesis, molecular docking and evaluation” (2018)
In brackets after ≈: the same amount, converted by molar mass.

How the values were obtained:
[1] = system: Staphylococcus aureus; assay: Antibacterial activity against methicillin-resistant Staphylococcus aureus after 24 hrs by INT dye based microdilution assay; format: functional
Procedure, shortened: (§1)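 Broth microdilution in tryptic soy broth. Overnight culture adjusted to 1×10^5 CFU/mL, giving 1.0×10^4 CFU per well. Compounds dissolved in 5% DMSO and tested at 0.001-1.0 mg/ml. Plates incubated 24 h at 37°C. INT (0.2 mg/mL) then added, with 30 min at 37°C. Duplicate, repeated three times.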

[2] = system: Staphylococcus aureus; assay: Antibacterial activity against Staphylococcus aureus ATCC 6538 after 24 hrs by INT dye based microdilution assay; format: functional; conditions: ATCC 6538, 24 h
Procedure, shortened: (§2)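 Broth microdilution in tryptic soy broth: overnight bacterial culture adjusted to 1×10^5 CFU/mL, 1.0×10^4 CFU per well; compounds dissolved in 5% DMSO, tested at 0.001-1.0 mg/ml; 24 h at 37°C. Streptomycin and ampicillin as positive controls, 5% DMSO as negative control; duplicate, repeated three times.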

[3] = system: Aspergillus ochraceus; assay: Antifungal activity against Aspergillus ochraceus ATCC 12066 after 72 hrs by serial dilution assay; format: functional; conditions: ATCC 12066, 72 h
Procedure, shortened: (§3)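 Modified microdilution: fungal spores washed off malt agar with sterile 0.85% saline plus 0.1% Tween 80, adjusted to about 1.0×10^5 per 100 µL well. Compounds in 5% DMSO (0.001-1.0 mg/ml) in malt broth; 72 h at 28°C on rotary shaker (160 rpm). MIC is lowest concentration without visible growth under binocular microscope. Bifonazole and ketoconazole controls (1-3500 µg/mL); three independent experiments in duplicate.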

[4] = system: Micrococcus flavus; assay: Antibacterial activity against Micrococcus flavus ATCC 10240 after 24 hrs by INT dye based microdilution assay; format: functional; conditions: ATCC 10240, 24 h; procedure, shortened: as §2
[5] = system: Bacillus cereus; assay: Antibacterial activity against Bacillus cereus after 24 hrs by INT dye based microdilution assay; format: functional; procedure, shortened: as §2
[6] = system: Enterobacter cloacae; assay: Antibacterial activity against Enterobacter cloacae after 24 hrs by INT dye based microdilution assay; format: functional; procedure, shortened: as §2
[7] = system: Salmonella typhimurium; assay: Antibacterial activity against Salmonella typhimurium ATCC 13311 after 24 hrs by INT dye based microdilution assay; format: functional, Salmonella enterica subsp. enterica serovar Typhimurium; conditions: Salmonella enterica, ATCC 13311, 24 h; procedure, shortened: as §2
[8] = system: Trichoderma viride; assay: Antifungal activity against Trichoderma viride IAM 5061 after 72 hrs by serial dilution assay; format: functional; conditions: IAM 5061, 72 h; procedure, shortened: as §3
[9] = system: Aspergillus niger; assay: Antifungal activity against Aspergillus niger ATCC 6275 after 72 hrs by serial dilution assay; format: functional; conditions: ATCC 6275, 72 h; procedure, shortened: as §3
[10] = system: Escherichia coli; assay: Antibacterial activity against drug-resistant Escherichia coli after 24 hrs by INT dye based microdilution assay; format: functional; procedure, shortened: as §1
[11] = system: Pseudomonas aeruginosa; assay: Antibacterial activity against Pseudomonas aeruginosa ATCC 27853 after 24 hrs by INT dye based microdilution assay; format: functional; conditions: ATCC 27853, 24 h; procedure, shortened: as §2
[12] = system: Aspergillus versicolor; assay: Antifungal activity against Aspergillus versicolor ATCC 11730 after 72 hrs by serial dilution assay; format: functional; conditions: ATCC 11730, 72 h; procedure, shortened: as §3
[13] = system: Listeria monocytogenes; assay: Antibacterial activity against Listeria monocytogenes NCTC 7973 after 24 hrs by INT dye based microdilution assay; format: functional; conditions: NCTC 7973, 24 h; procedure, shortened: as §2
[14] = system: Listeria monocytogenes; assay: Potency index, ratio of streptomycin MIC to compound MIC for antibacterial activity against Listeria monocytogenes NCTC 7973; format: functional
[15] = system: Listeria monocytogenes; assay: Potency index, ratio of ampicillin MIC to compound MIC for antibacterial activity against Listeria monocytogenes NCTC 7973; format: functional
[16] = system: Aspergillus fumigatus; assay: Antifungal activity against Aspergillus fumigatus isolate 1022 after 72 hrs by serial dilution assay; format: functional; conditions: isolate 1022, 72 h; procedure, shortened: as §3
[17] = system: Penicillium verrucosum; assay: Antifungal activity against Penicillium cyclopium var verucosum after 72 hrs by serial dilution assay; format: functional; procedure, shortened: as §3
[18] = system: Pseudomonas aeruginosa; assay: Antibacterial activity against drug-resistant Pseudomonas aeruginosa after 24 hrs by INT dye based microdilution assay; format: functional; procedure, shortened: as §1
[19] = system: Talaromyces funiculosus; assay: Antifungal activity against Penicillium funiculosum ATCC 36839 after 72 hrs by serial dilution assay; format: functional; conditions: ATCC 36839, 72 h; procedure, shortened: as §3
[20] = system: Escherichia coli; assay: Antibacterial activity against Escherichia coli ATCC 35210 after 24 hrs by INT dye based microdilution assay; format: functional; conditions: ATCC 35210, 24 h; procedure, shortened: as §2
[21] = system: Penicillium ochrochloron; assay: Antifungal activity against Penicillium ochrochloron ATCC 9112 after 72 hrs by serial dilution assay; format: functional; conditions: ATCC 9112, 72 h; procedure, shortened: as §3
[22] = system: Candida albicans; assay: Antifungal activity against Candida albicans after 72 hrs by serial dilution assay; format: functional; procedure, shortened: as §3

Row | SMILES | MIC [2] [µM] | MIC [3] [µM] | MIC [4] [µM] | MIC [5] [µM] | MIC [6] [µM] | MIC [7] [µM] | MIC [8] [µM] | MIC [9] [µM] | MIC [11] [µM] | MIC [12] [µM] | MIC [13] [µM] | MIC [16] [µM] | MIC [19] [µM] | MIC [20] [µM] | MIC [21] [µM] | MIC [22] [µM] | MIC [17] [µM] | further results
1 | O=C1N/C(=N\c2nnc(C34CC5CC(CC(C5)C3)C4)s2)S/C1=C/c1cccc([N+](=O)[O-])c1 | 0.0418 (≈ 0.0195 µg/mL) | 107 (≈ 50 µg/mL) | 41.8 (≈ 19.5 µg/mL) | 21.4 (≈ 10 µg/mL) | 41.8 (≈ 19.5 µg/mL) | 21.4 (≈ 10 µg/mL) | 53.5 (≈ 25 µg/mL) | 214 (≈ 100 µg/mL) | 21.4 (≈ 10 µg/mL) | 107 (≈ 50 µg/mL) | 17 (≈ 7.95 µg/mL) | 107 (≈ 50 µg/mL) | 107 (≈ 50 µg/mL) | 0.0418 (≈ 0.0195 µg/mL) | 214 (≈ 100 µg/mL) | – | 0.107 (≈ 0.05 µg/mL) | MIC [1]: 0.107 µM (≈ 0.05 µg/mL); MIC [10]: 0.0535 µM (≈ 0.025 µg/mL); Ratio [14]: 20; Ratio [15]: 29; MIC [18]: 53.5 µM (≈ 25 µg/mL)
2 | O=C1N/C(=N\c2nnc(C34CC5CC(CC(C5)C3)C4)s2)S/C1=C/c1ccc(Br)cc1 | 0.06 (≈ 0.0301 µg/mL) | 15.6 (≈ 7.82 µg/mL) | 250 (≈ 125 µg/mL) | 14 (≈ 7.02 µg/mL) | 60 (≈ 30.1 µg/mL) | 14 (≈ 7.02 µg/mL) | 31.2 (≈ 15.6 µg/mL) | 62.5 (≈ 31.3 µg/mL) | 60 (≈ 30.1 µg/mL) | 62.5 (≈ 31.3 µg/mL) | 250 (≈ 125 µg/mL) | 125 (≈ 62.7 µg/mL) | 125 (≈ 62.7 µg/mL) | 0.08 (≈ 0.0401 µg/mL) | 62.5 (≈ 31.3 µg/mL) | 200 (≈ 100 µg/mL) | – | –
3 | COc1cc(/C=C2/S/C(=N/c3nnc(C45CC6CC(CC(C6)C4)C5)s3)NC2=O)ccc1O | 0.032 (≈ 0.015 µg/mL) | 17 (≈ 7.97 µg/mL) | 134 (≈ 62.8 µg/mL) | 32 (≈ 15 µg/mL) | 32 (≈ 15 µg/mL) | 32 (≈ 15 µg/mL) | 17 (≈ 7.97 µg/mL) | 66 (≈ 30.9 µg/mL) | 32 (≈ 15 µg/mL) | 33 (≈ 15.5 µg/mL) | 134 (≈ 62.8 µg/mL) | 133 (≈ 62.3 µg/mL) | 66 (≈ 30.9 µg/mL) | 0.134 (≈ 0.0628 µg/mL) | 66 (≈ 30.9 µg/mL) | 133 (≈ 62.3 µg/mL) | – | –
4 | c1ccc(-c2ccc(C(c3ccccc3)n3ccnc3)cc2)cc1 (centres undefined) [BIFONAZOLE] | – | 480 (≈ 149 µg/mL) | – | – | – | – | 640 (≈ 199 µg/mL) | 480 (≈ 149 µg/mL) | – | 480 (≈ 149 µg/mL) | – | 480 (≈ 149 µg/mL) | 640 (≈ 199 µg/mL) | – | 480 (≈ 149 µg/mL) | 322 (≈ 99.9 µg/mL) | 0.322 (≈ 0.0999 µg/mL) | –
5 | CC(=O)N1CCN(c2ccc(OCC3COC(Cn4ccnc4)(c4ccc(Cl)cc4Cl)O3)cc2)CC1 (centres undefined) [KETOCONAZOLE] | – | 380 (≈ 202 µg/mL) | – | – | – | – | 4750 (≈ 2520 µg/mL) | 380 (≈ 202 µg/mL) | – | 2850 (≈ 1510 µg/mL) | – | 380 (≈ 202 µg/mL) | 380 (≈ 202 µg/mL) | – | 3800 (≈ 2020 µg/mL) | 376 (≈ 200 µg/mL) | 0.376 (≈ 0.2 µg/mL) | –

Continued, in another order:

Row | MIC [2] [µM] | MIC [3] [µM] | MIC [4] [µM] | MIC [5] [µM] | MIC [6] [µM] | MIC [7] [µM] | MIC [8] [µM] | MIC [9] [µM] | MIC [11] [µM] | MIC [12] [µM] | MIC [13] [µM] | MIC [16] [µM] | MIC [19] [µM] | MIC [20] [µM] | MIC [21] [µM] | MIC [22] [µM] | SMILES | MIC [17] [µM] | further results
6 | 0.088 (≈ 0.0402 µg/mL) | 68 (≈ 31.1 µg/mL) | 66 (≈ 30.2 µg/mL) | 66 (≈ 30.2 µg/mL) | 137 (≈ 62.6 µg/mL) | 66 (≈ 30.2 µg/mL) | 68 (≈ 31.1 µg/mL) | 137 (≈ 62.6 µg/mL) | 66 (≈ 30.2 µg/mL) | 68 (≈ 31.1 µg/mL) | 137 (≈ 62.6 µg/mL) | 137 (≈ 62.6 µg/mL) | 137 (≈ 62.6 µg/mL) | 0.066 (≈ 0.0302 µg/mL) | 68 (≈ 31.1 µg/mL) | 274 (≈ 125 µg/mL) | O=C1N/C(=N\c2nnc(C34CC5CC(CC(C5)C3)C4)s2)S/C1=C/c1cccc(Cl)c1 | – | –
7 | 0.137 (≈ 0.0626 µg/mL) | 68 (≈ 31.1 µg/mL) | 328 (≈ 150 µg/mL) | 137 (≈ 62.6 µg/mL) | 137 (≈ 62.6 µg/mL) | 33 (≈ 15.1 µg/mL) | 68 (≈ 31.1 µg/mL) | 137 (≈ 62.6 µg/mL) | 33 (≈ 15.1 µg/mL) | 68 (≈ 31.1 µg/mL) | 274 (≈ 125 µg/mL) | 137 (≈ 62.6 µg/mL) | 137 (≈ 62.6 µg/mL) | 0.274 (≈ 0.125 µg/mL) | 137 (≈ 62.6 µg/mL) | 274 (≈ 125 µg/mL) | O=C1N/C(=N\c2nnc(C34CC5CC(CC(C5)C3)C4)s2)S/C1=C/c1ccc(Cl)cc1 | – | –
8 | 0.068 (≈ 0.0298 µg/mL) | 71 (≈ 31.1 µg/mL) | 142 (≈ 62.3 µg/mL) | 34 (≈ 14.9 µg/mL) | 34 (≈ 14.9 µg/mL) | 34 (≈ 14.9 µg/mL) | 71 (≈ 31.1 µg/mL) | 142 (≈ 62.3 µg/mL) | 34 (≈ 14.9 µg/mL) | 71 (≈ 31.1 µg/mL) | 284 (≈ 125 µg/mL) | 142 (≈ 62.3 µg/mL) | 71 (≈ 31.1 µg/mL) | 0.091 (≈ 0.0399 µg/mL) | 142 (≈ 62.3 µg/mL) | 284 (≈ 125 µg/mL) | O=C1N/C(=N\c2nnc(C34CC5CC(CC(C5)C3)C4)s2)S/C1=C/c1ccc(O)cc1 | – | –
